In ChEMBL document CHEMBL1156641, “Linear and cyclic C18 terpenoids from the southern Australian marine brown alga Cystophora moniliformis” (J Nat Prod, 2008):
Calls of active or inactive are those of the source. The calls are words filed in the database; no cut-off is given here.

Tests used:
[1] = tested on: Trichophyton mentagrophytes; test: […] activity against Trichophyton mentagrophytes ATCC 28185 assessed as zone of inhibition; format: functional
In short: (§1)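 Disk diffusion: fungal inoculum of known concentration mixed into potato dextrose or Mueller Hinton agar and poured as a lawn. Samples at 1 mg/mL were applied to 6 mm filter paper disks, solvent evaporated, and disks placed on the seeded agar with solvent and positive controls. After incubation, the zone of inhibition outside the disk was measured as radius in mm.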

[2] = tested on: Trichophyton mentagrophytes; test: […] activity against Trichophyton mentagrophytes ATCC 28185 assessed as zone of inhibition at 1 mg/mL; format: functional, organism-based; in short: as §1
P388 = test: Antitumor activity against mouse P388 cells after 72 hrs by MTT assay; format: functional, cell-based; conditions: P388, 72 h
In short: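 P388 murine leukemia cells were incubated 72 h with a 2-fold dilution series of sample, tested from 1 mg/mL. Growth was read by MTT reduction to formazan (absorbance) relative to untreated control cells. The concentration giving 50% growth reduction is reported as IC50.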

IC50 (P388) [µM] | SMILES | inhibition zone (IZ) [1] [mm] | Activity [2]
> 40 | CC(=O)CC/C=C(\C)CC[C@H]1C(C)(C)[C@@H](O)CC[C@]1(C)O [MONILIFORMINOL A] | 1 | inactive
> 40 | CC(=O)CC/C=C(\C)CC/C=C(\C)CC[C@@H](O)C(C)(C)O | 1 | inactive
> 40 | COC(C)(C)[C@H](O)CC/C(C)=C/CC/C(C)=C/CCC(C)=O | 1 | inactive

The next lines start with the compound.

SMILES | IC50 (P388) [µM] | inhibition zone (IZ) [1] [mm] | Activity [2]
C=C(C)[C@H](O)CC/C(C)=C/CC/C(C)=C/CCC(C)=O | > 40 | 1 | inactive
CC(=O)CC/C=C(\C)CC[C@H]1C(C)(C)[C@@H](O)CC[C@@]1(C)O [MONILIFORMINOL B] | > 40 | 1 | inactive
CC(=O)CC/C=C(\C)CC/C=C(\C)CC/C=C(/C)CO | > 40 | 1 | inactive
CC(=O)CC/C=C(\C)CCC1=C(C)CC[C@H](O)C1(C)C | > 40 | 1 | inactive
